# Results reported in ChEMBL document CHEMBL2396535, “Synthesis and biological evaluation of 18F-labled 2-phenylindole derivatives as PET imaging probes for β-amyloid plaques” (Bioorg Med Chem, 2013).
# How the values were obtained:
# [1] = target: Amyloid-beta precursor protein (Homo sapiens, UniProt P05067); experiment: Displacement of [125I]IMPY from amyloid beta (1 to 42) (unknown origin) after 3 hrs by gamma counting analysis
# Method in brief: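 Test compound ranged over 10^-4 to 10^-8.5 in ethanol, in 0.05% BSA, 1 mL total. Incubation was 3 h at room temperature, then GF/B filtration and gamma counting. IC50 came from three independent experiments, and Ki was derived by Cheng–Prusoff.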
# Brain [2] = experiment: Ratio of drug level in brain after 2 mins to drug level in brain after 60 mins in ICR mouse; type: ADME, tissue-based; details: in vivo
# Method in brief: (§1)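 Male normal ICR mice (5 weeks old), n = 5 per time point, received a tail-vein injection of [18F] tracer (740–1110 kBq/mL) in saline containing 10% EtOH. Mice were sacrificed at 2, 10, 30 and 60 min. Organs were removed, weighed and gamma-counted, and data were expressed as %ID/g.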
# [3] = Ratio of drug level in brain to blood in ICR mouse after 2 mins; type: ADME, tissue-based; details: brain and blood, read-out: BBR
# Method in brief: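 Male ICR mice (5 weeks) received the ¹⁸F tracer (740–1110 kBq/mL) in saline with 10% EtOH by tail-vein injection. Five mice per time point were sacrificed at 2, 10, 30 and 60 min. Organs were removed, weighed and gamma-counted, and expressed as %ID/g. The ratio is brain %ID/g over blood %ID/g at 2 min.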
# Spleen [4] = experiment: Biodistribution in ICR mouse spleen assessed per gram of tissue at 740 to 1110 kBq/mL, iv measured 60 mins post-injection by gamma counting analysis; type: ADME, organism-based; details: in vivo, 1 h; method in brief: as §1
# Liver [5] = experiment: Biodistribution in ICR mouse liver assessed per gram of tissue at 740 to 1110 kBq/mL, iv measured 2 mins post-injection by gamma counting analysis; type: ADME, organism-based; details: in vivo; method in brief: as §1
# Blood [6] = experiment: Biodistribution in ICR mouse blood assessed per gram of tissue at 740 to 1110 kBq/mL, iv measured 30 mins post-injection by gamma counting analysis; type: ADME, organism-based; details: in vivo, 0.5 h; method in brief: as §1
# Liver [7] = experiment: Biodistribution in ICR mouse liver assessed per gram of tissue at 740 to 1110 kBq/mL, iv measured 30 mins post-injection by gamma counting analysis; type: ADME, organism-based; details: in vivo, 0.5 h; method in brief: as §1
# Blood [8] = experiment: Biodistribution in ICR mouse blood assessed per gram of tissue at 740 to 1110 kBq/mL, iv measured 10 mins post-injection by gamma counting analysis; type: ADME, organism-based; details: in vivo; method in brief: as §1
# Blood [9] = experiment: Biodistribution in ICR mouse blood assessed per gram of tissue at 740 to 1110 kBq/mL, iv measured 2 mins post-injection by gamma counting analysis; type: ADME, organism-based; details: in vivo; method in brief: as §1
# Kidney [10] = experiment: Biodistribution in ICR mouse kidney assessed per gram of tissue at 740 to 1110 kBq/mL, iv measured 10 mins post-injection by gamma counting analysis; type: ADME, organism-based; details: in vivo; method in brief: as §1
# Lung [11] = experiment: Biodistribution in ICR mouse lung assessed per gram of tissue at 740 to 1110 kBq/mL, iv measured 60 mins post-injection by gamma counting analysis; type: ADME, organism-based; details: in vivo, 1 h; method in brief: as §1
# Stomach [12] = experiment: Biodistribution in ICR mouse stomach assessed per organ at 740 to 1110 kBq/mL, iv measured 2 mins post-injection by gamma counting analysis; type: ADME, organism-based; details: in vivo; method in brief: as §1
# Heart [13] = experiment: Biodistribution in ICR mouse heart assessed per gram of tissue at 740 to 1110 kBq/mL, iv measured 10 mins post-injection by gamma counting analysis; type: ADME, organism-based; details: in vivo; method in brief: as §1
# Intestine [14] = experiment: Biodistribution in ICR mouse intestine assessed per organ at 740 to 1110 kBq/mL, iv measured 10 mins post-injection by gamma counting analysis; type: ADME, organism-based; details: in vivo; method in brief: as §1
# Heart [15] = experiment: Biodistribution in ICR mouse heart assessed per gram of tissue at 740 to 1110 kBq/mL, iv measured 30 mins post-injection by gamma counting analysis; type: ADME, organism-based; details: in vivo, 0.5 h; method in brief: as §1
# Brain [16] = experiment: Biodistribution in ICR mouse brain assessed per gram of tissue at 740 to 1110 kBq/mL, iv measured 2 mins post-injection by gamma counting analysis; type: ADME, organism-based; details: in vivo; method in brief: as §1
# Spleen [17] = experiment: Biodistribution in ICR mouse spleen assessed per gram of tissue at 740 to 1110 kBq/mL, iv measured 30 mins post-injection by gamma counting analysis; type: ADME, organism-based; details: in vivo, 0.5 h; method in brief: as §1
# Bone [18] = experiment: Biodistribution in ICR mouse bone assessed per gram of tissue at 740 to 1110 kBq/mL, iv measured 2 mins post-injection by gamma counting analysis; type: ADME, organism-based, Bone element; details: in vivo; method in brief: as §1
# Bone [19] = experiment: Biodistribution in ICR mouse bone assessed per gram of tissue at 740 to 1110 kBq/mL, iv measured 60 mins post-injection by gamma counting analysis; type: ADME, organism-based, Bone element; details: in vivo, 1 h; method in brief: as §1
# [20] = Partition coefficient, log D of the compound in n-octanol-PBS […] at pH 7.4; type: physicochemical
# Method in brief: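 [18F] tracer (1110 kBq) was added to 3.0 g n-octanol plus 3.0 g PBS (0.05 M, pH 7.4), vortexed 3 min at room temperature, then centrifuged 5 min at 3000 rpm.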
# Liver [21] = experiment: Biodistribution in ICR mouse liver assessed per gram of tissue at 740 to 1110 kBq/mL, iv measured 10 mins post-injection by gamma counting analysis; type: ADME, organism-based; details: in vivo; method in brief: as §1
# Lung [22] = experiment: Biodistribution in ICR mouse lung assessed per gram of tissue at 740 to 1110 kBq/mL, iv measured 2 mins post-injection by gamma counting analysis; type: ADME, organism-based; details: in vivo; method in brief: as §1
# Intestine [23] = experiment: Biodistribution in ICR mouse intestine assessed per organ at 740 to 1110 kBq/mL, iv measured 2 mins post-injection by gamma counting analysis; type: ADME, organism-based; details: in vivo; method in brief: as §1
# Stomach [24] = experiment: Biodistribution in ICR mouse stomach assessed per organ at 740 to 1110 kBq/mL, iv measured 60 mins post-injection by gamma counting analysis; type: ADME, organism-based; details: in vivo, 1 h; method in brief: as §1
# Lung [25] = experiment: Biodistribution in ICR mouse lung assessed per gram of tissue at 740 to 1110 kBq/mL, iv measured 10 mins post-injection by gamma counting analysis; type: ADME, organism-based; details: in vivo; method in brief: as §1
# Blood [26] = experiment: Biodistribution in ICR mouse blood assessed per gram of tissue at 740 to 1110 kBq/mL, iv measured 60 mins post-injection by gamma counting analysis; type: ADME, organism-based; details: in vivo, 1 h; method in brief: as §1
# Intestine [27] = experiment: Biodistribution in ICR mouse intestine assessed per organ at 740 to 1110 kBq/mL, iv measured 30 mins post-injection by gamma counting analysis; type: ADME, organism-based; details: in vivo, 0.5 h; method in brief: as §1
# Brain [28] = experiment: Biodistribution in ICR mouse brain assessed per gram of tissue at 740 to 1110 kBq/mL, iv measured 10 mins post-injection by gamma counting analysis; type: ADME, organism-based; details: in vivo; method in brief: as §1
# Bone [29] = experiment: Biodistribution in ICR mouse bone assessed per gram of tissue at 740 to 1110 kBq/mL, iv measured 30 mins post-injection by gamma counting analysis; type: ADME, organism-based, Bone element; details: in vivo, 0.5 h; method in brief: as §1
# Brain [30] = experiment: Biodistribution in ICR mouse brain assessed per gram of tissue at 740 to 1110 kBq/mL, iv measured 30 mins post-injection by gamma counting analysis; type: ADME, organism-based; details: in vivo, 0.5 h; method in brief: as §1
# Heart [31] = experiment: Biodistribution in ICR mouse heart assessed per gram of tissue at 740 to 1110 kBq/mL, iv measured 2 mins post-injection by gamma counting analysis; type: ADME, organism-based; details: in vivo; method in brief: as §1
# Spleen [32] = experiment: Biodistribution in ICR mouse spleen assessed per gram of tissue at 740 to 1110 kBq/mL, iv measured 2 mins post-injection by gamma counting analysis; type: ADME, organism-based; details: in vivo; method in brief: as §1
# Kidney [33] = experiment: Biodistribution in ICR mouse kidney assessed per gram of tissue at 740 to 1110 kBq/mL, iv measured 60 mins post-injection by gamma counting analysis; type: ADME, organism-based; details: in vivo, 1 h; method in brief: as §1
# Spleen [34] = experiment: Biodistribution in ICR mouse spleen assessed per gram of tissue at 740 to 1110 kBq/mL, iv measured 10 mins post-injection by gamma counting analysis; type: ADME, organism-based; details: in vivo; method in brief: as §1
# Stomach [35] = experiment: Biodistribution in ICR mouse stomach assessed per organ at 740 to 1110 kBq/mL, iv measured 10 mins post-injection by gamma counting analysis; type: ADME, organism-based; details: in vivo; method in brief: as §1
# Stomach [36] = experiment: Biodistribution in ICR mouse stomach assessed per organ at 740 to 1110 kBq/mL, iv measured 30 mins post-injection by gamma counting analysis; type: ADME, organism-based; details: in vivo, 0.5 h; method in brief: as §1
# Liver [37] = experiment: Biodistribution in ICR mouse liver assessed per gram of tissue at 740 to 1110 kBq/mL, iv measured 60 mins post-injection by gamma counting analysis; type: ADME, organism-based; details: in vivo, 1 h; method in brief: as §1
# Kidney [38] = experiment: Biodistribution in ICR mouse kidney assessed per gram of tissue at 740 to 1110 kBq/mL, iv measured 30 mins post-injection by gamma counting analysis; type: ADME, organism-based; details: in vivo, 0.5 h; method in brief: as §1
# Brain [39] = experiment: Biodistribution in ICR mouse brain assessed per gram of tissue at 740 to 1110 kBq/mL, iv measured 60 mins post-injection by gamma counting analysis; type: ADME, organism-based; details: in vivo, 1 h; method in brief: as §1
# Bone [40] = experiment: Biodistribution in ICR mouse bone assessed per gram of tissue at 740 to 1110 kBq/mL, iv measured 10 mins post-injection by gamma counting analysis; type: ADME, organism-based, Bone element; details: in vivo; method in brief: as §1
# Intestine [41] = experiment: Biodistribution in ICR mouse intestine assessed per organ at 740 to 1110 kBq/mL, iv measured 60 mins post-injection by gamma counting analysis; type: ADME, organism-based; details: in vivo, 1 h; method in brief: as §1
# Kidney [42] = experiment: Biodistribution in ICR mouse kidney assessed per gram of tissue at 740 to 1110 kBq/mL, iv measured 2 mins post-injection by gamma counting analysis; type: ADME, organism-based; details: in vivo; method in brief: as §1
# Heart [43] = experiment: Biodistribution in ICR mouse heart assessed per gram of tissue at 740 to 1110 kBq/mL, iv measured 60 mins post-injection by gamma counting analysis; type: ADME, organism-based; details: in vivo, 1 h; method in brief: as §1
# Lung [44] = experiment: Biodistribution in ICR mouse lung assessed per gram of tissue at 740 to 1110 kBq/mL, iv measured 30 mins post-injection by gamma counting analysis; type: ADME, organism-based; details: in vivo, 0.5 h; method in brief: as §1
# Sequence of Amyloid-beta precursor protein (P05067 whole entry): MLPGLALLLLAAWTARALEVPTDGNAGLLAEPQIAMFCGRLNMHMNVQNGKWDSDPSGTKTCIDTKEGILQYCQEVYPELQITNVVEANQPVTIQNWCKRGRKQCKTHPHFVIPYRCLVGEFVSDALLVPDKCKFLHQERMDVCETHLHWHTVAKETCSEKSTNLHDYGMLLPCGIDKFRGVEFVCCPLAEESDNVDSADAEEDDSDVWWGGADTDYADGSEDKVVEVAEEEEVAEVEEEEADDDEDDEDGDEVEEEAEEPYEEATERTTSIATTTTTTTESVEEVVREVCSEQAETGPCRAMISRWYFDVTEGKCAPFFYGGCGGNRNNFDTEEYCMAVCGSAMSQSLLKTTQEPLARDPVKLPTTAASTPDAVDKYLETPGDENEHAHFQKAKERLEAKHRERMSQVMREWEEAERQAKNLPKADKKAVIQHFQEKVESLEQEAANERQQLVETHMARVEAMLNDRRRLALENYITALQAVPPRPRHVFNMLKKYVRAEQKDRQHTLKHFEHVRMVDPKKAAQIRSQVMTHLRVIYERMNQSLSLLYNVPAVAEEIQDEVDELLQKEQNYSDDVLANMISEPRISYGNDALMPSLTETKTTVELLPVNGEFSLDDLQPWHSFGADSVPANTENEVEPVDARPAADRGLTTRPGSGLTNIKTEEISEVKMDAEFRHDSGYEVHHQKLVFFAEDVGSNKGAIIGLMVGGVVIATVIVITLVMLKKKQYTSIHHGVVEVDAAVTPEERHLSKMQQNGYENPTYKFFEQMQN
smiles,measurement,setting,value
CN(CCCF)c1ccc(-c2cc3ccccc3[nH]2)cc1,Ki,[1],31.5 nM
CN(C)c1ccc(-c2cc3cc([125I])ccc3[nH]2)cc1,Ratio,Brain [2],1.68
same,Kp at 2 min,[3],0.19
Cn1c(-c2ccc(NCCF)cc2)cc2ccccc21,Ki,[1],1030 nM
CN(CC[18F])c1ccc(-c2cc3ccccc3[nH]2)cc1,Drug uptake,Spleen [4],2.71 %ID
same,Drug uptake,Liver [5],10.47 %ID
same,Drug uptake,Blood [6],4.21 %ID
same,Drug uptake,Liver [7],4.86 %ID
same,Drug uptake,Blood [8],3.81 %ID
same,Drug uptake,Blood [9],3.38 %ID
same,Drug uptake,Kidney [10],5.62 %ID
same,Drug uptake,Lung [11],3.57 %ID
same,Drug uptake,Stomach [12],1.38 %ID
same,Drug uptake,Heart [13],4.95 %ID
same,Drug uptake,Intestine [14],9.06 %ID
same,Drug uptake,Heart [15],3.71 %ID
same,Drug uptake,Brain [16],5.82 %ID
same,Drug uptake,Spleen [17],3.23 %ID
same,Drug uptake,Bone [18],2.05 %ID
same,Drug uptake,Bone [19],9.71 %ID
same,logD,[20],3.61
same,Drug uptake,Liver [21],8.38 %ID
same,Ratio,Brain [2],2.1
same,Drug uptake,Lung [22],6.57 %ID
same,Drug uptake,Intestine [23],6.5 %ID
same,Kp at 2 min,[3],1.72
same,Drug uptake,Stomach [24],1.09 %ID
same,Drug uptake,Lung [25],5.81 %ID
same,Drug uptake,Blood [26],4.37 %ID
same,Drug uptake,Intestine [27],9 %ID
same,Drug uptake,Brain [28],5.07 %ID
same,Drug uptake,Bone [29],5.95 %ID
same,Drug uptake,Brain [30],3.41 %ID
same,Drug uptake,Heart [31],6.76 %ID
same,Drug uptake,Spleen [32],2.73 %ID
same,Drug uptake,Kidney [33],3.54 %ID
same,Drug uptake,Spleen [34],3.97 %ID
same,Drug uptake,Stomach [35],1.54 %ID
same,Drug uptake,Stomach [36],1.43 %ID
same,Drug uptake,Liver [37],4.15 %ID
same,Drug uptake,Kidney [38],4.17 %ID
same,Drug uptake,Brain [39],2.77 %ID
same,Drug uptake,Bone [40],4.13 %ID
same,Drug uptake,Intestine [41],11.04 %ID
same,Drug uptake,Kidney [42],9.66 %ID
same,Drug uptake,Heart [43],3.81 %ID
same,Drug uptake,Lung [44],4.27 %ID
OCCOc1ccc(-c2cc3cc([125I])ccc3[nH]2)cc1,Ratio,Brain [2],1.17
same,Kp at 2 min,[3],0.52
CN(CCF)c1ccc(-c2cc3ccccc3n2C)cc1,Ki,[1],117 nM
